Assay [1] relates to P388. Put plainly: Concentration of compound required for 50% inhibition of synthesis of DNA in cultured P388 cells. Type of assay: functional. To be noted: Mus musculus, read-out: ED50 (the source's name).
Assay [2] relates to P388. Put plainly: Concentration of compound required for 50% inhibition of synthesis of RNA in cultured P388 cells. Type of assay: functional. To be noted: Mus musculus, read-out: ED50 (the source's name).
In assay [3] the test system is P388. As to the kind of experiment: Concentration required for 50% inhibition of incorporation of labeled thymidine by p388 cells for synthesis of DNA (in vitro); Not determined because of lack of DNA binding. To be noted: Mus musculus. In kind it is functional, cell-based.
Assay [4] deals with P388. As to the kind of experiment: Concentration required for 50% inhibition of incorporation of labeled uridine by P388 cells for the synthesis of RNA (in vitro); Not determined because of lack of DNA binding. Type of assay: functional, cell-based. As to conditions: Mus musculus.
Assay [5] concerns P388. Put plainly: Concentration required for 50% inhibition of incorporation of labeled uridine by P388 cells for the synthesis of RNA (in vitro); e indicates values are high and variable. In kind it is functional, cell-based. As to conditions: Mus musculus.
Assay [6] relates to Calf thymus DNA. As to the kind of experiment: Apparent binding constant against calf thymus DNA-drug complex; Not measurable. As to conditions: Bos taurus. In kind it is nucleic-acid assay. In a few lines: (§1)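 Calf thymus DNA; spectral titration; binding isotherms in 0.01 M phosphate buffer, pH 7.0, 20 °C; Kapp (per base pair) and Bapp (drug binding sites per base pair) taken from Scatchard plot.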

A further assay deals with CCRF-CEM. Put plainly: In vitro antitumor activity against human lymphoblastic leukemia cells. In kind it is functional. In a few lines:
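Human lymphoblastic leukemia CCRF-CEM cells grown in suspension culture; growth inhibition in vitro; ID50 (ng/mL) reported as the 50% inhibitory dose.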

The subject of assay [7] is P388. As to the kind of experiment: Percent of increased life span of P388 cells implanted CDF1 male mice. Type of assay: functional. To be noted: Mus musculus. In a few lines: (§2)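 CDF1 male mice, groups of seven, given 10^6 P388 cells ip on day 0; drug ip in 5% DMSO–saline on days 1, 5 and 9; controls received vehicle; range of doses tested, optimal nontoxic dose listed; median survival time; %ILS = (treated − control)/control × 100; average of two or more experiments.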

Assay [8] concerns P388. Put plainly: Optimal dose for antitumor activity was measured in P388 cells of CDF1 male mice in vivo. In kind it is functional. To be noted: Mus musculus. In a few lines:
as §2

In assay [9] the test system is P388. As to the kind of experiment: Concentration required for 50% inhibition of incorporation of labeled thymidine by p388 cells for synthesis of DNA (in vitro); e indicates values are high and variable. Type of assay: functional, cell-based. As to conditions: Mus musculus.
The subject of assay [10] is Calf thymus DNA. Put plainly: Apparent number of binding sites per base pairs in DNA; Not measurable. Type of assay: nucleic-acid assay. As to conditions: Bos taurus. In a few lines: as §1
For assay [11], the system named is P388. Put plainly: Median survival time of the P388 cells implanted CDF1 male mice in vivo. Type of assay: functional. As to conditions: Mus musculus. In a few lines:
as §2

Assay [12] relates to P388. Put plainly: Concentration of compound required for 50% inhibition of incorporation of labeled uridine by P388 cells for the synthesis of RNA (in vitro); Solubility too low. To be noted: Mus musculus. Type of assay: functional, cell-based.
The subject of assay [13] is P388. Put plainly: Concentration of compound required for 50% inhibition of incorporation of labeled thymidine by p388 cells for synthesis of DNA (in vitro); Solubility too low. Type of assay: functional, cell-based. To be noted: Mus musculus.
Assay [14] relates to Calf thymus DNA. Put plainly: Apparent number of binding sites per base pairs in DNA; d indicates solubility too low for determination. Type of assay: nucleic-acid assay. To be noted: Bos taurus. A digest of the protocol:
(§3)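 Calf thymus DNA; apparent binding constant and apparent number of drug binding sites per base pair, taken from a Scatchard plot of binding isotherms obtained by spectral titration. Run in 0.01 M phosphate buffer, pH 7.0, at 20 °C.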

For assay [15], the system named is Calf thymus DNA. As to the kind of experiment: Apparent binding constant against calf thymus DNA-drug complex; d indicates solubility too low for determination. To be noted: Bos taurus. Type of assay: nucleic-acid assay. In a few lines: as §3

The source of these data is ChEMBL document CHEMBL1121923, “N2- and C-7 substituted actinomycin D analogues: synthesis, DNA-binding affinity, and biochemical and biological properties. Structure-activity relationship” (J Med Chem, 1981).

Molecules are shown by their SMILES. Values after ≈ are worked out from the molar mass of the structure shown.

With `Cc1c2oc3c(C)c(O)c(N)c(C(=O)N[C@@H]4C(=O)N[C@H](C(C)C)C(=O)N5CCC[C@H]5C(=O)N(C)CC(=O)N(C)[C@@H](C(C)C)C(=O)O[C@@H]4C)c3nc-2c(C(=O)N[C@@H]2C(=O)N[C@H](C(C)C)C(=O)N3CCC[C@H]3C(=O)N(C)CC(=O)N(C)[C@@H](C(C)C)C(=O)O[C@@H]2C)c/c1=N/Cc1ccc(Cl)c(Cl)c1`, the EC50 with P388 [1] came to 418 nM; in the assay on P388 [2], 96 nM.
Regarding `CCCCCNc1c(C(=O)N[C@H]2C(=O)N[C@@H](C(C)C)C(=O)N3CCC[C@H]3C(=O)N(C)CC(=O)N(C)[C@H](C(C)C)C(=O)O[C@H]2C)c2nc3c(C(=O)N[C@@H]4C(=O)N[C@H](C(C)C)C(=O)N5CCC[C@@H]5C(=O)N(C)CC(=O)N(C)[C@@H](C(C)C)C(=O)O[C@@H]4C)ccc(C)c3oc-2c(C)c1=O`, the ED50 result in the assay on P388 [3] and with P388 [4] was “Not measurable” in each case.
As to `Cc1c2oc3c(C)c(OC(=O)Cc4ccc(Cl)c(Cl)c4)cc(C(=O)N[C@@H]4C(=O)N[C@H](C(C)C)C(=O)N5CCC[C@@H]5C(=O)N(C)CC(=O)N(C)[C@@H](C(C)C)C(=O)O[C@@H]4C)c3nc-2c(C(=O)N[C@H]2C(=O)N[C@@H](C(C)C)C(=O)N3CCC[C@H]3C(=O)N(C)CC(=O)N(C)[C@H](C(C)C)C(=O)O[C@H]2C)c(N)c1=O`, the ED50 entry with P388 [5] is “High and variable values”; in the assay on P388 [9] it was “High and variable values”. In the assay on Calf thymus DNA [6], the K app result is recorded as “Not measurable”. Besides, the ID50 in the assay with CCRF-CEM stood at 650 ng/mL (≈ 0.446 µM). The ILS in the assay with P388 [7] was determined as 100%. In addition, the Optimal dose in the assay on P388 [8] worked out at 500 µg/kg. In the assay on Calf thymus DNA [10], the Bapp result is “Not measurable”. Also, in the assay with P388 [11], the MST is 21 days.
Turning to `Cc1c2oc3c(C)ccc(C(=O)N[C@@H]4C(=O)N[C@H](C(C)C)C(=O)N5CCC[C@@H]5C(=O)N(C)CC(=O)N(C)[C@@H](C(C)C)C(=O)O[C@@H]4C)c3nc-2c(C(=O)N[C@H]2C(=O)N[C@@H](C(C)C)C(=O)N3CCC[C@H]3C(=O)N(C)CC(=O)N(C)[C@H](C(C)C)C(=O)O[C@H]2C)c(NCCCCCCCCN)c1=O`, the ED50 entry in the assay on P388 [3] and in the assay on P388 [4] was “Not measurable” throughout.
As for `CCCCCCNc1c(C(=O)N[C@H]2C(=O)N[C@@H](C(C)C)C(=O)N3CCC[C@H]3C(=O)N(C)CC(=O)N(C)[C@H](C(C)C)C(=O)O[C@H]2C)c2nc3c(C(=O)N[C@@H]4C(=O)N[C@H](C(C)C)C(=O)N5CCC[C@@H]5C(=O)N(C)CC(=O)N(C)[C@@H](C(C)C)C(=O)O[C@@H]4C)ccc(C)c3oc-2c(C)c1=O`, the ED50 entry with P388 [3] and with P388 [4] was “Not measurable” in each case.
As to `CCCCCCCCCCCNc1c(C(=O)N[C@H]2C(=O)N[C@@H](C(C)C)C(=O)N3CCC[C@H]3C(=O)N(C)CC(=O)N(C)[C@H](C(C)C)C(=O)O[C@H]2C)c2nc3c(C(=O)N[C@@H]4C(=O)N[C@H](C(C)C)C(=O)N5CCC[C@@H]5C(=O)N(C)CC(=O)N(C)[C@@H](C(C)C)C(=O)O[C@@H]4C)ccc(C)c3oc-2c(C)c1=O`, the ED50 entry in the assay with P388 [3] and with P388 [4] was “Not measurable” throughout.
Regarding `CCCCCCCCC/N=c1/cc(C(=O)N[C@@H]2C(=O)N[C@H](C(C)C)C(=O)N3CCC[C@@H]3C(=O)N(C)CC(=O)N(C)[C@@H](C(C)C)C(=O)O[C@@H]2C)c2nc3c(C(=O)N[C@H]4C(=O)N[C@@H](C(C)C)C(=O)N5CCC[C@H]5C(=O)N(C)CC(=O)N(C)[C@H](C(C)C)C(=O)O[C@H]4C)c(N)c(O)c(C)c3oc-2c1C`, the ED50 entry in the assay with P388 [12] and with P388 [13] was “Solubility too low” throughout. For the same molecule, in the assay on Calf thymus DNA [14], the Bapp result was “Not measurable”. Also, the K app entry in the assay with Calf thymus DNA [15] is recorded as “Not measurable”.
`CCCCCCCCCNc1c(C(=O)N[C@H]2C(=O)N[C@@H](C(C)C)C(=O)N3CCC[C@H]3C(=O)N(C)CC(=O)N(C)[C@H](C(C)C)C(=O)O[C@H]2C)c2nc3c(C(=O)N[C@@H]4C(=O)N[C@H](C(C)C)C(=O)N5CCC[C@@H]5C(=O)N(C)CC(=O)N(C)[C@@H](C(C)C)C(=O)O[C@@H]4C)ccc(C)c3oc-2c(C)c1=O`: the ED50 result in the assay on P388 [3] and with P388 [4] was “Not measurable” throughout.
Take `CCCCCCOc1cc(C(=O)N[C@@H]2C(=O)N[C@H](C(C)C)C(=O)N3CCC[C@@H]3C(=O)N(C)CC(=O)N(C)[C@@H](C(C)C)C(=O)O[C@@H]2C)c2nc3c(C(=O)N[C@H]4C(=O)N[C@@H](C(C)C)C(=O)N5CCC[C@H]5C(=O)N(C)CC(=O)N(C)[C@H](C(C)C)C(=O)O[C@H]4C)c(N)c(=O)c(C)c-3oc2c1C`: the ED50 entry was “High and variable values” in the assay with P388 [5]; “High and variable values” in the assay with P388 [9]. Besides, the K app result in the assay on Calf thymus DNA [6] was “Not measurable”. In the assay with Calf thymus DNA [10], the Bapp result is on record as “Not measurable”.
As to `CCCCCCCOc1cc(C(=O)N[C@@H]2C(=O)N[C@H](C(C)C)C(=O)N3CCC[C@@H]3C(=O)N(C)CC(=O)N(C)[C@@H](C(C)C)C(=O)O[C@@H]2C)c2nc3c(C(=O)N[C@H]4C(=O)N[C@@H](C(C)C)C(=O)N5CCC[C@H]5C(=O)N(C)CC(=O)N(C)[C@H](C(C)C)C(=O)O[C@H]4C)c(N)c(=O)c(C)c-3oc2c1C`, the ED50 result in the assay with P388 [5] is “High and variable values”; with P388 [9], “High and variable values”. In addition, the K app result in the assay on Calf thymus DNA [6] is reported as “Not measurable”. Besides, the Bapp entry in the assay on Calf thymus DNA [10] is reported as “Not measurable”.
